pIC50, pKd: −log10 of the molar value. Activity calls are given as the source filed them.
Key:
HCT-116 [1] = assay: Downregulation of ATP8 protein level in human HCT-116 cells at upto 4 uM incubated for 48 hrs by Western blot analysis; assay type: functional, cell-based
[2] = Toxicity in BALB/c nude mouse assessed as effect on kidney at 5 mg/kg, iv measured after 16 hrs post injection by H and E staining based analysis; assay type: organism-based; details: in vivo
HCT-116 [3] = assay: Downregulation of COX2 protein level in human HCT-116 cells at upto 4 uM incubated for 48 hrs by Western blot analysis; assay type: functional, cell-based
[4] = Toxicity in BALB/c nude mouse assessed as change in platelet count at 5 mg/kg, iv administered every two days for 16 days; assay type: organism-based; details: in vivo, 384 h, time 16 day
Outline: (§1)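 HCT116 xenograft-bearing male Balb/c nude mice (6/group) dosed iv at 5 mg/kg every two days or with PBS. Whole blood collected at sacrifice on day 16 for hematology parameters.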

HCT-116 [5] = assay: Downregulation of ND1 mRNA level in human HCT-116 cells at 0 to 4 uM measured after 48 hrs by qRT-PCR analysis; assay type: functional, cell-based; details: dose 0-4 µM
HCT-116 [6] = assay: Downregulation of ND4L mRNA level in human HCT-116 cells at 0 to 4 uM measured after 48 hrs by qRT-PCR analysis; assay type: functional, cell-based; details: dose 0-4 µM
[7] = Drug localization in human HCT-116 cells overexpressing twinkle helicase by measuring red foci at 4 uM incubated for 1 hr by hoechst33342 staining based analysis; assay type: ADME, cell-based; details: hct-116, 1 h
[8] = Toxicity in BALB/c nude mouse assessed as change in mean red blood cell volume at 5 mg/kg, iv administered every two days for 16 days; assay type: organism-based; details: in vivo, 384 h, time 16 day; outline: as §1
DNA = assay: Binding affinity to HP19 DNA (non-G4 DNA) (unknown origin) assessed as increase in fluorescence intensity by fluorescence spectrophotometric analysis; assay type: nucleic-acid assay
Outline: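 Oligonucleotides were pre-annealed at 95 °C for 10 min, then cooled slowly. Ligand (5 uM) was mixed with 20 uM DNA in buffer. Emission was collected over 550–800 nm, and enhancement was taken at 650 nm as F/F0.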

HCT-116 [9] = assay: Induction of mitochondrial dysfunction in human HCT-116 cells assessed as decrease in ATP production at upto 4 uM incubated for 3 hrs by Seahorse XFe24 analyzer; assay type: functional, cell-based
Outline: (§2)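 Seahorse Mito-stress and glycolysis stress tests on HCT116 cells treated with ligand for 3 h. Oxygen consumption rate and extracellular acidification rate recorded.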

HCT-116 [10] = assay: Downregulation of lamin B1 level in human HCT-116 cells measured after 72 hrs by Western blot analysis; assay type: functional, cell-based; details: dose <= 4.0 µM
Outline: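 HCT116 cells treated with ligand at 0-4 uM for 72 h. Lamin B1 and Ki67 imaged by immunofluorescence (excitation 635 nm), or lamin B1 probed on Western blot with β-actin as loading control.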

[11] = Toxicity in BALB/c nude mouse assessed as change in mean red blood cell hemoglobin concentration at 5 mg/kg, iv administered every two days for 16 days; assay type: organism-based; details: in vivo, 384 h, time 16 day; outline: as §1
HCT-116 [12] = assay: Induction of ROS production in human HCT-116 cells assessed as upregulation of ROS level measured after 48 hrs by mito-sox staining based analysis; assay type: functional, cell-based; details: dose <= 4.0 µM
HCT-116 [13] = assay: Induction of cell cycle arrest in human HCT-116 cells assessed as accumulation of cells at G0/G1 phase measured after 72 hrs by PI staining based flow cytometry analysis; assay type: functional; details: dose 1-4 µM
Outline: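 HCT116 cells treated at 0-4 uM for 72 h. Cell-cycle distribution measured by flow cytometry and G0/G1 percentage recorded.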

[14] = Drug localization in nucleus of human HCT-116 cells at upto 4 uM incubated for 1 hrs by hoechst33342 staining based live cell imaging analysis; assay type: ADME, subcellular; details: hct-116, 1 h
HCT-116 [15] = assay: Induction of mitochondrial dysfunction in human HCT-116 cells assessed as decrease in oxygen consumption rate at upto 4 uM incubated for 3 hrs by Seahorse XFe24 analyzer; assay type: functional, cell-based; outline: as §2
[16] = Drug localization in human HCT-116 cells transfected with Cy5-mito 78 G4 DNA at 4 uM incubated for 1 hr by hoechst33342 staining based analysis; assay type: ADME, cell-based; details: hct-116, 1 h
Outline: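 HCT116 cells transfected with Cy5-coupled mtDNA for 24 h, then given ligand 4 uM for 1 h and Hoechst33342 1 uM for 30 min. Single-plane confocal imaging of living cells, ligand excited at 488 nm, Cy5 at 635 nm. Colocalization expressed as r.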

Quadruplex DNA [17] = assay: Binding affinity to mito 29 G4 DNA (unknown origin) assessed as dissociation constant measured upto 150 secs by isothermal titration calorimetry assay; assay type: nucleic-acid assay; details: time <= 150.0 sec
HCT-116 [18] = assay: Inhibition of cell proliferation in human HCT-116 cells at upto 4 uM measured after 7 days by colony formation assay; assay type: functional, cell-based; details: time 7.0 day
Outline: (§3)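 Colony formation: HCT116 cells treated for 7 days at 0, 1, 2 or 4 uM, colonies counted and quantified; mean ± SD.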

HCT-116 [19] = assay: Inhibition of cell proliferation in human HCT-116 cells at 4 uM measured after 7 days by colony formation assay relative to control; assay type: functional; details: HCT-116, 168 h, time 7 day; outline: as §3
[20] = Drug localization in endoplasmic reticulum of living human HCT-116 cells assessed as colocalization at 4 uM incubated for 1 hr by ER-tracker blue staining based analysis; assay type: ADME, subcellular; details: hct-116, 1 h
Outline: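 Live HCT116 cells co-stained with ligand and ER-Tracker Blue. Colocalization assessed by confocal imaging.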

HCT-116 [21] = assay: Downregulation of ND6 protein level in human HCT-116 cells at upto 4 uM incubated for 48 hrs by Western blot analysis; assay type: functional, cell-based
Quadruplex DNA [22] = assay: Binding affinity to mito 55 G4 DNA (unknown origin) assessed as dissociation constant measured upto 450 secs by surface plasmon resonance assay; assay type: nucleic-acid assay
Outline: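 Surface plasmon resonance in buffer at 25 °C. Four G4-mtDNAs (Mito 78, Mito 55, Mito 29, Mito 0.5-16) and the hairpin HP19 served as substrates. Kd was derived from the sensorgrams.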

HCT-116 [23] = assay: Induction of mitochondrial dysfunction in human HCT-116 cells assessed as decrease in extracellular acidification rate at upto 4 uM incubated for 3 hrs by Seahorse XFe24 analyzer; assay type: functional, cell-based; outline: as §2
HCT-116 [24] = assay: Antitumor activity against human HCT-116 cells xenografted in Balb/c nude mouse model assessed as inhibition of tumor cell proliferation at 5 mg/kg, iv administered every two days for 16 days by Ki67 staining based analysis; assay type: functional, organism-based; details: time 16.0 day
Outline: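 Tumours came from HCT116-xenografted male Balb/c nude mice given 5 mg/kg i.v. every two days, or PBS, for 16 days. Tumour tissue sections were stained by TUNEL for apoptosis and by Ki67 immunofluorescence for proliferation, then compared with the control group.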

HCT-116 [25] = assay: Downregulation of mitochondrial respiratory chain complex III level in human HCT-116 cells at upto 4 uM measured after 48 hrs by Western blot analysis; assay type: functional, cell-based
HFF-1 = assay: Downregulation of ND2 mRNA level in human HFF-1 cells at 0 to 4 uM measured after 48 hrs by qRT-PCR analysis; assay type: functional, cell-based; details: dose 0-4 µM
Quadruplex DNA [26] = assay: Binding affinity to mito 55 G4 DNA (unknown origin) assessed as dissociation constant measured upto 150 secs by isothermal titration calorimetry assay; assay type: nucleic-acid assay
[27] = Antiproliferative activity against human BJ cells measured after 48 hrs by MTT assay; assay type: toxicity, cell-based; details: BJ cells
Outline: (§4)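 Cells exposed to the ligands for 48 h. Viability was read by MTT, and the IC50 was derived from the response.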

LoVo = assay: Antiproliferative activity against human LoVo cells measured after 48 hrs by MTT assay; assay type: functional, cell-based; outline: as §4

C(=C\c1ccc2ccccc2[n+]1CCCCCCCC[n+]1c(/C=C/c2ccc(N3CCCCC3)cc2)ccc2ccccc21)/c1ccc(N2CCCCC2)cc1.[I-].[I-]
Non-Toxic: Activity [2] | Activity [4] | Activity [8] | Activity [11]
Not Active: Drug uptake [14] | Drug uptake [20]
6.77: pKd (Quadruplex DNA [22])
4.87: pIC50 (LoVo)
100%: inhibition at 4 µM (HCT-116 [19])
7.22: pKd (Quadruplex DNA [26])
active: Activity (HCT-116 [1]) | Activity (HCT-116 [3]) | Activity (HCT-116 [5]) | Activity (HCT-116 [6]) | Activity (HCT-116 [9]) | Activity (HCT-116 [10]) Dose-Dependent Effect | Activity (HCT-116 [12]) Dose-Dependent Effect | Activity (HCT-116 [13]) Dose-Dependent Effect | Activity (HCT-116 [15]) | inhibition (HCT-116 [18]) | Activity (HCT-116 [21]) | Activity (HCT-116 [23]) | Activity (HCT-116 [24]) | Activity (HCT-116 [25]) | Activity (HFF-1)
inactive: Activity (DNA) | Activity (Quadruplex DNA [17])
Active: Drug uptake [7] | Drug uptake [16]
> 40000 nM: IC50 at 48 h [27]

Reference: ChEMBL document CHEMBL5506013, “Mitochondria-Selective Dicationic Small-Molecule Ligand Targeting G-Quadruplex Structures for Human Colorectal Cancer Therapy” (J Med Chem, 2024)
